Activity calls are given as the source filed them. No cut-off for these calls is given here.
Key:
Mu-type opioid receptor = Mu-type opioid receptor (Rattus norvegicus, UniProt P33535); assay: Displacement of [3H]-DAMGO from MOR in rat brain membranes by liquid scintillation counting analysis; format: cell membranes, Membrane
Summary of the method: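 Rat brain membranes, 0.4 mg/ml protein, incubated 45 min at 35 °C with 1 nM [3H]-DAMGO in 50 mM Tris-HCl pH 7.4. Filtration on PEI-presoaked GF/B filters, scintillation counting. Ki calculated; three experiments, each in duplicate.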

[1] = target: Delta-type opioid receptor (Rattus norvegicus, UniProt P33533); assay: Displacement of [3H]-DPDPE from DOR in rat brain membranes by liquid scintillation counting analysis; format: cell membranes, Membrane
Summary of the method: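 Rat brain membranes at 0.5 mg/ml protein, 45 min at 35 °C with 2 nM [3H]-DPDPE in 50 mM Tris-HCl pH 7.4. Competitor range 10^-11 to 10^-5 M. Nonspecific binding with 10 μM naloxone. Filtered through PEI-soaked GF/B, scintillation counted. Ki derived; three separate experiments in duplicate.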

[2] = target: Kappa-type opioid receptor (Cavia porcellus, UniProt P41144); assay: Displacement of [3H]-(+)-U69,593 from KOR in guinea pig brain membranes by liquid scintillation counting analysis; format: cell membranes, Membrane
Summary of the method: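 Guinea pig brain membranes (0.5 mg/ml) incubated 30 min at 30 °C with 1 nM [3H]-(+)-U69,593. Compounds tested from 10^-11 to 10^-5 M. Nonspecific binding with 10 μM unlabeled naloxone. GF/B filtration, liquid scintillation counting. Ki calculated; means of three experiments, each in duplicate.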

Rattus norvegicus [3] = species: Rattus norvegicus; assay: Ratio of Ki for DOR in rat brain membranes to Ki for MOR in rat brain membranes; format: cell membranes
Summary of the method: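 Ratio of Ki values: DOR Ki (rat brain, [3H]-DPDPE, 2 nM) divided by MOR Ki (rat brain, [3H]-DAMGO, 1 nM), both from 45 min, 35 °C competition binding in 50 mM Tris-HCl pH 7.4.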

[4] = Ratio of Ki for KOR in guinea pig brain membranes to Ki for MOR in rat brain membranes; format: cell membranes
Summary of the method: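 Ratio of KOR Ki (guinea pig brain, 1 nM [3H]-(+)-U69,593, 30 min at 30 °C) to MOR Ki (rat brain, 1 nM [3H]-DAMGO, 45 min at 35 °C).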

mu/kappa opioid receptor = mu/kappa opioid receptor (Cavia porcellus, UniProt P41144+P97266); assay: Agonist activity at MOR/KOR in Dunkin-Hartley guinea pig ileum assessed as inhibition of electrically induced contractions after 5 mins
Summary of the method: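 Guinea pig ileum longitudinal muscle/myenteric plexus strips from male guinea pigs (200–300 g), 2 g load. Transmural single pulses 0.1 Hz, 0.3 ms, 200 mA. After 60–90 min equilibration in Krebs, compounds added cumulatively, at least 5 min each. Percent inhibition of contraction; IC50 by linear regression of log concentration–effect curves, at least three trials.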

[5] = Agonist activity at DOR in CD-1 mouse vasa deferentia assessed as inhibition of electrically induced contractions after 5 mins
Summary of the method: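 Mouse vas deferens at 0.5 g tension; after equilibration, pulses 20 Hz, 0.5 ms, 1 s duration every 40 s. After 60 min equilibration in Krebs, cumulative compound additions, minimum 5 min apart. Contraction inhibition as percent of baseline; IC50 from linear regression of log concentration–effect curves, at least three trials.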

[6] = target: Kappa-type opioid receptor (Cavia porcellus) (UniProt P41144); assay: Potency index, ratio of LP1 Ki to compound Ki for KOR in guinea pig brain membranes; format: cell membranes; conditions: Membrane
[7] = target: Mu-type opioid receptor (Cavia porcellus) (UniProt P97266); assay: Antagonist activity at MOR in Dunkin-Hartley guinea pig ileum assessed as inhibition of electrically induced contractions after 5 mins by measuring ratio of IC50 for test compounds in presence and absence of NLX
Summary of the method: (§1)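 Isolated tissue (ileum for MOR/KOR, vas deferens for DOR) pre-incubated with a 1 μM selective antagonist (NLX or NTI 20 min; norBNI 30 min), then agonist curves repeated. Ke from ratio of IC50 with and without antagonist, by single dose method. Mean ± SEM of four independent tissues.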

[8] = target: Kappa-type opioid receptor (Cavia porcellus) (UniProt P41144); assay: Antagonist activity at KOR in Dunkin-Hartley guinea pig ileum assessed as inhibition of electrically induced contractions after 5 mins by measuring ratio of IC50 for test compounds in presence and absence of nBNI; summary of the method: as §1
Mus musculus = species: Mus musculus; assay: Antagonist activity at DOR in CD-1 mouse vasa deferentia assessed as inhibition of electrically induced contractions after 5 mins by measuring ratio of IC50 for test compounds in presence and absence of […]; summary of the method: as §1
Rattus norvegicus [9] = assay: Antinociceptive activity in rat assessed as reduction in response to heat administered ip measured 240 mins post dose by tail-flick test; format: functional, organism-based
Rattus norvegicus [10] = species: Rattus norvegicus; assay: Antinociceptive activity in rat assessed as reduction in response to heat pretreated with naloxone for 30 mins prior to compound treatment by tail-flick test; format: functional
Rattus norvegicus [11] = assay: Antinociceptive activity in rat assessed as reduction in response to heat administered ip measured 45 to 180 mins post dose by tail-flick test; format: functional, organism-based
Rattus norvegicus [12] = assay: Antinociceptive activity in rat assessed as reduction in response to heat administered ip measured 60 mins post dose by tail-flick test; format: functional

Kappa-type opioid receptor (Cavia porcellus), sequence (P41144 whole entry): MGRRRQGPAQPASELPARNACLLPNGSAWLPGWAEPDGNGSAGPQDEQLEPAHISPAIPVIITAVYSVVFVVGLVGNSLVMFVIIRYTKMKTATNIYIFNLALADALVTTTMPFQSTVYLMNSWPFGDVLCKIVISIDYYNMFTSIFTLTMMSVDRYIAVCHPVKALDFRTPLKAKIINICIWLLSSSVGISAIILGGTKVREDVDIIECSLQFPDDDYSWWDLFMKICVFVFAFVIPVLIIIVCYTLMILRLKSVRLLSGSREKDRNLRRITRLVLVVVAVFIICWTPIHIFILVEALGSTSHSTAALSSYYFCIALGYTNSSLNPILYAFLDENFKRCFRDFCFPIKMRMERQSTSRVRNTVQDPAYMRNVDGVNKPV
Kappa-type opioid receptor, sequence (P41144 whole entry): as above
Mu-type opioid receptor, sequence (P33535 whole entry): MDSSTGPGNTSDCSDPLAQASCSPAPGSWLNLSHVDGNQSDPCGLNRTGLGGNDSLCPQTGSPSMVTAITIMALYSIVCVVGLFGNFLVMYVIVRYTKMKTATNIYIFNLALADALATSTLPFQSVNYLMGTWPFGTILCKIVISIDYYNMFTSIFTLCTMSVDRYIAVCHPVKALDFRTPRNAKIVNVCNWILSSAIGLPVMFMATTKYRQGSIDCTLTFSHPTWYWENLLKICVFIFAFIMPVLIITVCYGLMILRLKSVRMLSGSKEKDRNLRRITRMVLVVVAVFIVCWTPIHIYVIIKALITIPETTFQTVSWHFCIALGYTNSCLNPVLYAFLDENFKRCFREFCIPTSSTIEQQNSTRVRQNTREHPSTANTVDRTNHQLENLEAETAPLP
Delta-type opioid receptor, sequence (P33533 whole entry): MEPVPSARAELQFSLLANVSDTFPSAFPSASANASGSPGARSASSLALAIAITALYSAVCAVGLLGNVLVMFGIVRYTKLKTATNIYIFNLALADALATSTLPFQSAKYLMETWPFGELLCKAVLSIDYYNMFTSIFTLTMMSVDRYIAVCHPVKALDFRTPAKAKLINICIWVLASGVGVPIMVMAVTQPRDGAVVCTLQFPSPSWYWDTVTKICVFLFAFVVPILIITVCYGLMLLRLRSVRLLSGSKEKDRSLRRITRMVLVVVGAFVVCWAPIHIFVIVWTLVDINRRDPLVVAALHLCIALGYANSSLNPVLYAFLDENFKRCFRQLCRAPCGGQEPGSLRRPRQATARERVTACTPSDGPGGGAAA
Mu-type opioid receptor (Cavia porcellus), sequence (P97266 whole entry): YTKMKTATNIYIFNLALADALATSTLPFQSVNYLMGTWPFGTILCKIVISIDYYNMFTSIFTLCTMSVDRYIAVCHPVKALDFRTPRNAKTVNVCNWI

Work on `C[C@H]1[C@H]2Cc3ccc(O)cc3[C@]1(C)CCN2CC(C)(O)c1ccccc1` (stereo partly specified) yielded a Ki (Mu-type opioid receptor) of 60 nM, a Ki [1] of 160 nM and a Ki [2] of 10.5 nM. The Ratio Ki (Rattus norvegicus [3]) was 2.66, the Ratio Ki [4] was 0.17 and the IC50 (mu/kappa opioid receptor) was 194.4 nM. It also gave an IC50 [5] of 794 nM and a Ratio Ki [6] of 10.
`C[C@H]1[C@H]2Cc3ccc(O)cc3[C@]1(C)CCN2C[C@H](O)c1ccccc1` showed a Ki (Mu-type opioid receptor) of 2.47 nM, a Ki [1] of 9.6 nM and a Ki [2] of 7.3 nM. The Ratio Ki (Rattus norvegicus [3]) was 3.88, the Ratio Ki [4] was 2.95 and the IC50 (mu/kappa opioid receptor) was 49.2 nM. The IC50 [5] was 10.8 nM, the Ke [7] was 35 nM and the Ke [8] was 20 nM. For the same compound, the Ke (Mus musculus) was 4 nM, the Activity (Rattus norvegicus [9]) was “Dose-dependent effect” and the Activity (Rattus norvegicus [10]) was “inactive”. It also gave a Ratio Ki [6] of 15.
In the case of `C[C@H]1[C@H]2Cc3ccc(O)cc3[C@]1(C)CCN2C[C@@H](O)c1ccccc1`, the Ki (Mu-type opioid receptor) is reported as 0.5 nM, the Ki [1] is reported as 0.8 nM and the Ki [2] is reported as 2.22 nM. It also gave a Ratio Ki (Rattus norvegicus [3]) of 1.6, a Ratio Ki [4] of 4.44 and an IC50 (mu/kappa opioid receptor) of 9.9 nM. It also gave an IC50 [5] of 11.8 nM, a Ke [7] of 21 nM and a Ke [8] of 9 nM. The Ke (Mus musculus) was 5.4 nM, the Activity (Rattus norvegicus [9]) was “Dose-dependent effect” and the Activity (Rattus norvegicus [10]) was “inactive”. For the same compound, the Ratio Ki [6] was 49.
With `COC(CN1CC[C@@]2(C)c3cc(O)ccc3C[C@@H]1[C@@H]2C)c1ccccc1` (stereo partly specified) the Ki (Mu-type opioid receptor) was 1.08 nM, the Ki [1] was 6.6 nM and the Ki [2] was 15.2 nM. For the same compound, the Ratio Ki (Rattus norvegicus [3]) was 6.1, the Ratio Ki [4] was 14.1 and the IC50 (mu/kappa opioid receptor) was 21.5 nM. For the same compound, the IC50 [5] was 4.4 nM, the Ke [7] was 19 nM and the Ke [8] was over 3000 nM. For the same compound, the Ke (Mus musculus) was 3.9 nM, the Activity (Rattus norvegicus [9]) was “Dose-dependent effect” and the Activity (Rattus norvegicus [11]) was “Active”. The ED50 (Rattus norvegicus [12]; 1 h) was 0.9 mg/kg, the Activity (Rattus norvegicus [10]) was “inactive” and the Ratio Ki [6] was 7.
For `CN1CC[C@]23c4c5ccc(O)c4O[C@H]2[C@@H](O)C=C[C@H]3[C@H]1C5`, the Activity (Rattus norvegicus [12]) was “inactive”.
With `C[C@H]1[C@H]2Cc3ccc(O)cc3[C@]1(C)CCN2CCC(=O)Nc1ccccc1` the Ratio Ki (Rattus norvegicus [3]) was 33.8, the Ratio Ki [4] was 132 and the IC50 (mu/kappa opioid receptor) was 1.9 nM. It also gave an IC50 [5] of 1240 nM, a Ke [7] of 2.3 nM and a Ke [8] of 10.8 nM.
